Here are results for three compounds from paper PMC3680915 (Biochemistry, 2013).

Each structure is given as a SMILES string. “Also recorded” adds a separate entry of the source.

Format in all cases: biochemical, bovine
Test [1] addresses T1, NADH:ubiquinone oxidoreductase (complex I) (Bos taurus, UniProt P25708). In words: NADH:FeCN oxidoreduction. Particulars: 0.1 mM NADH, 1 mM FeCN, pH 7.5, 32 °C.
Test [2] concerns the target T1, NADH:ubiquinone oxidoreductase (complex I). Description: NADH:APAD+ transhydrogenation.
Test [3] has the same target. In words: NADH:HAR oxidoreduction.
For test [4] the target is unchanged. Description: Kinetic isotope effect in NAD. Particulars: 3.5 mM HAR, pH 7.5, 32 °C. An outline of the steps:
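Bovine heart complex I with hexaammineruthenium(III) as acceptor, at 32 °C. Donor concentration series used NADH, [4R-2H]NADH, [4S-2H]NADH, APADH and [4S-2H]APADH in 20 mM Tris-HCl pH 7.5. pH dependence was measured with NADH versus [4S-2H]NADH at 0.1 mM. Reactions were enzyme-initiated and read at 340–380 nm (ε 4.81 mM–1 cm–1). Background-subtracted initial rates over ~15 s; mean of ≥3 measurements.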

For test [5] the target is unchanged. Description: Kinetic isotope effect in NAD. To be noted: 1 mM FeCN, pH 7.5, 32 °C.

On to `NC(=O)c1ccc[n+]([C@@H]2O[C@H](COP(=O)([O-])O)[C@@H](O)[C@H]2O)c1` [NMN^+, nicotinamide mononucleotide], for which the “IC50 for inhibition of the FeCN reaction” value in test [1] is recorded as “does not inhibit; also recorded: no inhibition”. Moreover, in test [2] (0.1 mM NADH, 1 mM APAD+, pH 7.5, 32 °C), the “IC50 for inhibition of the APAD+ reaction” value is listed as “does not inhibit; also recorded: no inhibition”. For the same compound, in test [3] (0.1 mM NADH, 3.5 mM HAR, pH 7.5, 32 °C), the “IC50 for inhibition of the HAR reaction” value is “does not inhibit; also recorded: no inhibition”.
What is called IC50 is the midpoint of a concentration-inhibition curve. A high value points to lower potency. Consider `Nc1ncnc2c1ncn2[C@@H]1O[C@H](CO)[C@@H](O)[C@H]1O` [adenosine], for which the “IC50 for inhibition of the FeCN reaction” value is listed as “no inhibition ^b” in test [1] and “no discernible inhibition” in test [1] (listed as Adenosine). The figures for the IC50 in test [2] and in test [3] were 10 mM and 7 mM, respectively.
Take `[2H]C1C=CN(C2OC(COP(=O)(O)OP(=O)(O)OCC3OC(n4cnc5c(N)ncnc54)C(O)C3O)C(O)C2O)C=C1C(C)=O` (stereo not drawn) [S-APADD, [4S-^2H]APADH]: in test [4], the “KIE in the APAD(H/D):HAR reaction” value is reported as around 3.5. In test [5], the “KIE in the APAD(H/D):FeCN reaction” value was around 6.5.
